Consider 10 compounds from ChEMBL document CHEMBL4627292, “Diarylheptanoids with NO production inhibitory activity from Amomum kravanh” (Bioorg Med Chem Lett, 2020).

Structures are written as SMILES.

One data set deals with RAW264.7. Description: Antiinflammatory activity in mouse RAW264.7 cells assessed as inhibition of LPS-induced nitric oxide production preincubated for 1 hr followed by LPS stimulation and measured after 24 hrs by Griess reagent based assay. Format: functional, cell-based. In general terms: Nitrite, measured by Griess reagent, commonly stands in for NO production.
Data set [1] is described as follows: Cytotoxicity against mouse RAW264.7 cells assessed as cell survival at 100 uM after 24 hrs by MTT assay relative to control. Format: cell-based. To be noted: read-out: Activity. The method in brief:
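RAW264.7 seeded 5 × 10^3/well for 24 h at 37 °C, 5% CO2. Samples dissolved in DMSO and diluted in DMEM to final 100 μM with 1% DMSO; 1% DMSO as solvent control, cell-free medium as blank. After 24 h, MTT added for 4 h; medium removed, formazan dissolved in DMSO, absorbance read at 490 nm. % inhibition computed relative to solvent control after blank subtraction.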

In general, IC50 refers to the midpoint of a concentration-inhibition curve.

As for `COc1cc(C[C@@H](O)[C@@H]2C[C@@H](O)[C@@H](c3ccc(O)c(OC)c3)[C@H](c3ccc(O)c(OC)c3)O2)ccc1O`, the IC50 with RAW264.7 is greater than 50 µM. The viability at 24 h, 100 µM in data set [1] was greater than 90%.

Turning to `COc1cc(CC[C@H]2C[C@H](O)[C@@H](O)[C@@H](c3ccc(O)c(OC)c3)O2)ccc1O`, in the data set on RAW264.7, the IC50 came to 21.8 µM. The viability at 24 h, 100 µM in data set [1] is greater than 90%.

With `COc1cc(C(=O)C[C@H]2C[C@@H](O)C[C@@H](c3ccc(O)c(OC)c3)O2)ccc1O`, the IC50 with RAW264.7 turned out to be 17.4 µM. The viability at 24 h, 100 µM in data set [1] is greater than 90%.

Consider `COc1cc(C[C@@H](O)[C@H]2C[C@H](O)[C@@H](c3ccc(O)c(OC)c3)[C@H](c3ccc(O)c(OC)c3)O2)ccc1O`, for which the IC50 in the data set with RAW264.7 was greater than 50 µM. In addition, the viability at 24 h, 100 µM in data set [1] was greater than 90%.

`COc1cc(C[C@H]2O[C@@H](CC(=O)c3ccc(O)c(OC)c3)C[C@H]2O)ccc1O`: the IC50 in the data set with RAW264.7 was found to be 26.5 µM. In data set [1], the viability at 24 h, 100 µM is greater than 90%.

As for `COc1cc(CC[C@H]2C[C@H](O)[C@H](O)[C@@H](c3ccc(O)c(OC)c3)O2)ccc1O`, the IC50 in the data set on RAW264.7 was greater than 50 µM. Moreover, the viability at 24 h, 100 µM in data set [1] was greater than 90%.

Regarding `COc1cc(C[C@@H](O)[C@@H]2C[C@@H](O)[C@@H](c3cc(OC)c(O)c(OC)c3)[C@H](c3ccc(O)c(OC)c3)O2)ccc1O`, in the data set on RAW264.7, the IC50 was 23.6 µM. The viability at 24 h, 100 µM in data set [1] is greater than 90%.

For `COc1cc(C(=O)C[C@H]2C[C@H](O)C[C@@H](c3ccc(O)c(OC)c3)O2)ccc1O`, the IC50 in the data set on RAW264.7 is greater than 50 µM. Further, in data set [1], the viability at 24 h, 100 µM is greater than 90%.

On to `COc1cc(C[C@H](O)[C@@H]2C[C@@H](O)C[C@H](c3ccc(O)c(OC)c3)O2)ccc1O`, for which the IC50 in the data set on RAW264.7 is greater than 50 µM. Besides, the viability at 24 h, 100 µM in data set [1] was greater than 90%.

In the case of `C[C@@H]1C[C@H]2[C@@H]3CCC4=CC(=O)C=C[C@]4(C)[C@@]3(F)[C@@H](O)C[C@]2(C)[C@@]1(O)C(=O)CO` [DEXAMETHASONE], the IC50 in the data set with RAW264.7 amounted to 32.5 µM.
